pIC50: −log10 of the molar value. The source made the active and inactive calls. The rule behind the calls is not given here.
Test system: Mus musculus
Assay: Antihypersensitive activity in double transgenic hypertensive mouse harboring human angiotensinogen and human renin genes assessed as reduction of mean arterial blood pressure at 17 to 34 umol/kg, po monitored 24 hrs post dose
Type: functional, organism-based

| Compound | Activity |
| --- | --- |
| COCCCOc1cc(C[C@@H](C[C@H](N)[C@@H](O)C[C@H](C(=O)NCC(C)(C)Cn2cc(CCO)nn2)C(C)C)C(C)C)ccc1OC.Cl | Active |

Test system: Mus musculus
Assay: Antihypersensitive activity in double transgenic hypertensive mouse harboring human angiotensinogen and human renin genes assessed as reduction of mean arterial blood pressure at 8.5 umol/kg, po monitored 24 hrs post dose
Type: functional, organism-based

| Compound | Activity |
| --- | --- |
| COCCCOc1cc(C[C@@H](C[C@H](N)[C@@H](O)C[C@H](C(=O)NCC(C)(C)C(N)=O)C(C)C)C(C)C)ccc1OC | Active |
| COCCCOc1cc(C[C@@H](C[C@H](N)[C@@H](O)C[C@H](C(=O)NCC(C)(C)Cn2cc(CCO)nn2)C(C)C)C(C)C)ccc1OC.Cl | Active |

Test system: Mus musculus
Assay: Antihypersensitive activity in po dosed double transgenic hypertensive mouse harboring human angiotensinogen and human renin genes assessed as time duration for sustained reduction of mean arterial blood pressure monitored 24 hrs post dose
Type: functional

| Compound | Time |
| --- | --- |
| COCCCOc1cc(C[C@@H](C[C@H](N)[C@@H](O)C[C@H](C(=O)NCC(C)(C)Cn2cc(CCO)nn2)C(C)C)C(C)C)ccc1OC.Cl | 14 h |

Biological target: T1, Renin (Homo sapiens, UniProt P00797)
T1 sequence (P00797 whole entry): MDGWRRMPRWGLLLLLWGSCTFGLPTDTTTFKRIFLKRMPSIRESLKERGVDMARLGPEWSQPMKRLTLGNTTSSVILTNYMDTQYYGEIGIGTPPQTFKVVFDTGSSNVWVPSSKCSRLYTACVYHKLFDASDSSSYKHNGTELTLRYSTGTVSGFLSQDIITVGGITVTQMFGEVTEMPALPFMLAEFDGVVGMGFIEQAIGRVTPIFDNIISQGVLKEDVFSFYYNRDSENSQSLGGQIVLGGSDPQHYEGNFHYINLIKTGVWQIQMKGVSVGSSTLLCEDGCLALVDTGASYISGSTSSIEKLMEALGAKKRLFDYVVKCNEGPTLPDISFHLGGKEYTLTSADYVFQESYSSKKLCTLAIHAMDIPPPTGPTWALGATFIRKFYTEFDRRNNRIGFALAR
Assay: Inhibition of human recombinant renin preincubated for 30 mins followed by substrate addition measured after 15 mins by fluorescence analysis
Procedure, shortened: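 Fluorogenic renin kit (Ex/Em 490/520 nm). Reaction started with pre-warmed renin substrate (20 µM solution) and run 15 min at 37 °C. RFU read with substrate-only wells as background. Vehicle, buffer and peptide inhibitor (10 µM solution) controls included.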

| Compound | pIC50 |
| --- | --- |
| COCCCOc1cc(C[C@@H](C[C@H](N)[C@@H](O)C[C@H](C(=O)NCC(C)(C)Cc2cccc(F)c2)C(C)C)C(C)C)ccc1OC | 8.01 |
| CCN(CC)Cc1cn(CC(C)(C)CNC(=O)[C@@H](C[C@H](O)[C@@H](N)C[C@H](Cc2ccc(OC)c(OCCCOC)c2)C(C)C)C(C)C)nn1 | 8.68 |
| COCCCOc1cc(C[C@@H](C[C@H](N)[C@@H](O)C[C@H](C(=O)NCC(C)(C)Cn2cc(C(C)(C)C)nn2)C(C)C)C(C)C)ccc1OC | 8.15 |
| COCCCOc1cc(C[C@@H](C[C@H](N)[C@@H](O)C[C@H](C(=O)NCC(C)(C)Cn2cc(-c3ccc(C)cc3)nn2)C(C)C)C(C)C)ccc1OC | 7.88 |
| COCCCOc1cc(C[C@@H](C[C@H](N)[C@@H](O)C[C@H](C(=O)NCC(C)(C)Cn2cc(C(C)O)nn2)C(C)C)C(C)C)ccc1OC (stereo partly drawn) | 8.96 |
| COCCCOc1cc(C[C@@H](C[C@H](N)[C@@H](O)C[C@H](C(=O)NCC(C)(C)Cc2cccc(OC)c2)C(C)C)C(C)C)ccc1OC | 7.91 |
| COCCCOc1cc(C[C@@H](C[C@H](N)[C@@H](O)C[C@H](C(=O)NCC(C)(C)Cn2ccnn2)C(C)C)C(C)C)ccc1OC | 8.70 |
| COCCCOc1cc(C[C@@H](C[C@H](N)[C@@H](O)C[C@H](C(=O)NCC(C)(C)Cn2cc(CN(C)C)nn2)C(C)C)C(C)C)ccc1OC | 8.72 |
| COCCCOc1cc(C[C@@H](C[C@H](N)[C@@H](O)C[C@H](C(=O)NCC(C)(C)CC2CCCCC2)C(C)C)C(C)C)ccc1OC | 7.81 |
| COCCCOc1cc(C[C@@H](C[C@H](N)[C@@H](O)C[C@H](C(=O)NCC(C)(C)CCOc2ccccc2)C(C)C)C(C)C)ccc1OC | 8.07 |
| COCCCOc1cc(C[C@@H](C[C@H](N)[C@@H](O)C[C@H](C(=O)NCCc2cccc(OC)c2)C(C)C)C(C)C)ccc1OC | 8.14 |
| CCCCc1cn(CC(C)(C)CNC(=O)[C@@H](C[C@H](O)[C@@H](N)C[C@H](Cc2ccc(OC)c(OCCCOC)c2)C(C)C)C(C)C)nn1 | 8.24 |
| COCCCOc1cc(C[C@@H](C[C@H](N)[C@@H](O)C[C@H](C(=O)NCC(C)(C)Cn2cc(-c3ccccn3)nn2)C(C)C)C(C)C)ccc1OC | 8.82 |
| COCCCOc1cc(C[C@@H](C[C@H](N)[C@@H](O)C[C@H](C(=O)NCC(C)(C)Cc2cccnc2)C(C)C)C(C)C)ccc1OC | 8.66 |
| COCCCOc1cc(C[C@@H](C[C@H](N)[C@@H](O)C[C@H](C(=O)N[C@@H](C)c2ccc(Br)cc2)C(C)C)C(C)C)ccc1OC | 7.68 |
| COCCCOc1cc(C[C@@H](C[C@H](N)[C@@H](O)C[C@H](C(=O)NCC(C)(C)Cc2cc(F)ccc2F)C(C)C)C(C)C)ccc1OC | 7.91 |
| COCCCOc1cc(C[C@@H](C[C@H](N)[C@@H](O)C[C@H](C(=O)NCC(C)(C)Cc2ccc(OC(F)(F)F)cc2)C(C)C)C(C)C)ccc1OC | 7.87 |
| COCCCOc1cc(C[C@@H](C[C@H](N)[C@@H](O)C[C@H](C(=O)NCC(C)(C)Cc2ccc(OC)cc2)C(C)C)C(C)C)ccc1OC | 7.99 |
| COCCCOc1cc(C[C@@H](C[C@H](N)[C@@H](O)C[C@H](C(=O)NCC(C)(C)Cn2cc(CN(C(C)C)C(C)C)nn2)C(C)C)C(C)C)ccc1OC | 8.57 |
| COCCCOc1cc(C[C@@H](C[C@H](N)[C@@H](O)C[C@H](C(=O)NCC(C)(C)Cc2ccc3ccccc3c2)C(C)C)C(C)C)ccc1OC | 7.95 |
| COCCCOc1cc(C[C@@H](C[C@H](N)[C@@H](O)C[C@H](C(=O)NCC(C)(C)Cc2ccccc2)C(C)C)C(C)C)ccc1OC | 7.47 |
| COCCCOc1cc(C[C@@H](C[C@H](N)[C@@H](O)C[C@H](C(=O)NCC(C)(C)Cn2cc(C3CC3)nn2)C(C)C)C(C)C)ccc1OC | 8.80 |

Second part, the compound after the results:

| pIC50 | Compound |
| --- | --- |
| 7.47 | COCCCOc1cc(C[C@@H](C[C@H](N)[C@@H](O)C[C@H](C(=O)N[C@H](C)c2ccc(Br)cc2)C(C)C)C(C)C)ccc1OC |
| 7.52 | COCCCOc1cc(C[C@@H](C[C@H](N)[C@@H](O)C[C@H](C(=O)N[C@H](C)c2ccc(Cl)cc2)C(C)C)C(C)C)ccc1OC |
| 7.56 | COCCCOc1cc(C[C@@H](C[C@H](N)[C@@H](O)C[C@H](C(=O)NCCc2ccccc2Cl)C(C)C)C(C)C)ccc1OC |
| 7.77 | CCCCCCc1cn(CC(C)(C)CNC(=O)[C@@H](C[C@H](O)[C@@H](N)C[C@H](Cc2ccc(OC)c(OCCCOC)c2)C(C)C)C(C)C)nn1 |
| 7.79 | COCCCOc1cc(C[C@@H](C[C@H](N)[C@@H](O)C[C@H](C(=O)NCC(C)(C)Cc2c(F)cccc2F)C(C)C)C(C)C)ccc1OC |
| 7.82 | COCCCOc1cc(C[C@@H](C[C@H](N)[C@@H](O)C[C@H](C(=O)N[C@@H](C)c2ccc(Cl)cc2)C(C)C)C(C)C)ccc1OC |
| 7.96 | COCCCOc1cc(C[C@@H](C[C@H](N)[C@@H](O)C[C@H](C(=O)NCCc2ccc3c(c2)OCO3)C(C)C)C(C)C)ccc1OC |
| 8.01 | COCCCOc1cc(C[C@@H](C[C@H](N)[C@@H](O)C[C@H](C(=O)NCC(C)(C)Cc2cccc(Cl)c2)C(C)C)C(C)C)ccc1OC |
| 8.04 | COCCCOc1cc(C[C@@H](C[C@H](N)[C@@H](O)C[C@H](C(=O)NCC(C)(C)Cc2ccccc2F)C(C)C)C(C)C)ccc1OC |
| 8.28 | COCCCOc1cc(C[C@@H](C[C@H](N)[C@@H](O)C[C@H](C(=O)NCC(C)(C)Cn2cc(C3(O)CCCC3)nn2)C(C)C)C(C)C)ccc1OC |
| 8.30 | COCCCOc1cc(C[C@@H](C[C@H](N)[C@@H](O)C[C@H](C(=O)NCC(C)(C)Cn2cc(-c3ccccc3)nn2)C(C)C)C(C)C)ccc1OC |
| 8.59 | COCCCOc1cc(C[C@@H](C[C@H](N)[C@@H](O)C[C@H](C(=O)NCCc2ccccn2)C(C)C)C(C)C)ccc1OC |
| 8.74 | COCCCOc1cc(C[C@@H](C[C@H](N)[C@@H](O)C[C@H](C(=O)NCC(C)(C)CCN2CCOCC2)C(C)C)C(C)C)ccc1OC |
| 8.82 | COCCCOc1cc(C[C@@H](C[C@H](N)[C@@H](O)C[C@H](C(=O)NCC(C)(C)Cc2ccncc2)C(C)C)C(C)C)ccc1OC |
| 8.96 | COCCCOc1cc(C[C@@H](C[C@H](N)[C@@H](O)C[C@H](C(=O)NCC(C)(C)Cn2cc(CN3CCOCC3)nn2)C(C)C)C(C)C)ccc1OC |
| 9.00 | COCCCOc1cc(C[C@@H](C[C@H](N)[C@@H](O)C[C@H](C(=O)NCC(C)(C)Cn2cc(CN3CCCCC3)nn2)C(C)C)C(C)C)ccc1OC |
| 9.05 | COCCCOc1cc(C[C@@H](C[C@H](N)[C@@H](O)C[C@H](C(=O)NCC(C)(C)Cn2cc(CO)nn2)C(C)C)C(C)C)ccc1OC |
| 9.15 | COCCCOc1cc(C[C@@H](C[C@H](N)[C@@H](O)C[C@H](C(=O)NCC(C)(C)Cn2cc(CCO)nn2)C(C)C)C(C)C)ccc1OC.Cl |

Test system: Mus musculus
Assay: Antihypersensitive activity in po dosed double transgenic hypertensive mouse harboring human angiotensinogen and human renin genes assessed as maximum reduction of mean arterial blood pressure monitored 24 hrs post dose
Type: functional

| Compound | Activity |
| --- | --- |
| COCCCOc1cc(C[C@@H](C[C@H](N)[C@@H](O)C[C@H](C(=O)NCC(C)(C)Cn2cc(CCO)nn2)C(C)C)C(C)C)ccc1OC.Cl | 40 mmHg |

Biological target: T2, Cathepsin E (Homo sapiens) (UniProt P14091)
T2 sequence (whole entry): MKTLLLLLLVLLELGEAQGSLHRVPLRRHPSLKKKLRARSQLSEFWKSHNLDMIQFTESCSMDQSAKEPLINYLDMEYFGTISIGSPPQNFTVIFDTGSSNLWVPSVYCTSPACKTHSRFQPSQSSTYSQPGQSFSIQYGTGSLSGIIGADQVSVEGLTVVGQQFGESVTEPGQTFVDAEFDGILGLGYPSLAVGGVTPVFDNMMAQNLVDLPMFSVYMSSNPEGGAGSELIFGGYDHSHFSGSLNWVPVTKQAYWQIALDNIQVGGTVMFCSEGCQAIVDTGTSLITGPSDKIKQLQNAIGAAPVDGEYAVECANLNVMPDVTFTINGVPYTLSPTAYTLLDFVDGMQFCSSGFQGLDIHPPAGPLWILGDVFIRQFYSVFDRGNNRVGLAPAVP
Assay: Inhibition of human recombinant cathepsin E preincubated for 30 mins followed by substrate addition measured after 15 mins by fluorescence analysis

| inhibition | Compound |
| --- | --- |
| inactive | COCCCOc1cc(C[C@@H](C[C@H](N)[C@@H](O)C[C@H](C(=O)NCC(C)(C)Cn2cc(CCO)nn2)C(C)C)C(C)C)ccc1OC.Cl |

Test system: Mus musculus
Assay: Antihypersensitive activity in po dosed double transgenic hypertensive mouse harboring human angiotensinogen and human renin genes assessed as reduction of mean arterial blood pressure monitored 24 hrs post dose
Type: functional, organism-based

| Compound | Activity |
| --- | --- |
| COCCCOc1cc(C[C@@H](C[C@H](N)[C@@H](O)C[C@H](C(=O)NCC(C)(C)Cn2cc(CCO)nn2)C(C)C)C(C)C)ccc1OC.Cl | Dose-dependent effect |

Biological target: Cathepsin D (Homo sapiens) (UniProt P07339)
Assay: Inhibition of human recombinant cathepsin D preincubated for 30 mins followed by substrate addition measured after 15 mins by fluorescence analysis

Cathepsin D (Homo sapiens), sequence (P07339 65-162 limits assumed): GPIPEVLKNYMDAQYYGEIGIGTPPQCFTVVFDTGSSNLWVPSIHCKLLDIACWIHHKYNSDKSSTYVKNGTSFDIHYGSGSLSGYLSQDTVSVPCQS
Cathepsin D (Homo sapiens), sequence (P07339 169-412 limits assumed): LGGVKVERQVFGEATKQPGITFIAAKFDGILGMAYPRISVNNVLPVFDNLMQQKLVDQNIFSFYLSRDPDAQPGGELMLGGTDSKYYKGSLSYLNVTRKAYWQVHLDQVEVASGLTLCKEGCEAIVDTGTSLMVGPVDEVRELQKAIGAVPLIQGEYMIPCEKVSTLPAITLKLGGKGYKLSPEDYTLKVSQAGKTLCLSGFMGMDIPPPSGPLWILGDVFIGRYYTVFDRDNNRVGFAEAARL

| inhibition | Compound |
| --- | --- |
| inactive | COCCCOc1cc(C[C@@H](C[C@H](N)[C@@H](O)C[C@H](C(=O)NCC(C)(C)Cn2cc(CCO)nn2)C(C)C)C(C)C)ccc1OC.Cl |

Source: ChEMBL document CHEMBL3632546 (Eur J Med Chem, 2015)
